One data set has as its target Cannabinoid receptor 2 (Homo sapiens, UniProt P34972). Put plainly: Displacement of [3H]CP-55940 from human recombinant CB2R expressed in CHO cells. Format: cell-based. A digest of the protocol: (§1)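 Radioligand competition used 0.5 nM [³H]CP55940 with recombinant human CB1R-CHO or CB2R-CHO membranes. Bound and free ligand were separated by filtration, and IC₅₀ came from nonlinear curve fitting.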
Background: Loss of bound radioactivity is the signal in a displacement assay; it reports binding, not function.

Data set [1] deals with T1, Cannabinoid receptor 1 (Rattus norvegicus, UniProt P20272). Put plainly: Displacement of [3H]CP-55940 from rat recombinant CB1R expressed in CHO cells. Format: cell-based.
T1 sequence (P20272 whole entry): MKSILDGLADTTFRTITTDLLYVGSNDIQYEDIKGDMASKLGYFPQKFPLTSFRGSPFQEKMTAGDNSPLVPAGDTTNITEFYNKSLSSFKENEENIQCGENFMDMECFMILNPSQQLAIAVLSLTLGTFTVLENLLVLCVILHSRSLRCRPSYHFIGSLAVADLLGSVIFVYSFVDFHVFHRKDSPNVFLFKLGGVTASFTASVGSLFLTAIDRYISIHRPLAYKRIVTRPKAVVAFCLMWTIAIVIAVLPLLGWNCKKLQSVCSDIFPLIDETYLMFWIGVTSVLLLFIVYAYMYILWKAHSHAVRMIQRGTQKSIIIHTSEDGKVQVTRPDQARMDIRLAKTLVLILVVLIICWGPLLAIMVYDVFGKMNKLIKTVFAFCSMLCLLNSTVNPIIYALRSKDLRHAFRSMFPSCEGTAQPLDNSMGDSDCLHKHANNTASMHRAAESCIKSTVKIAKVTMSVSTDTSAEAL
Data set [2] can be described thus: Bioavailability in Sprague-Dawley rat at 1 mg/kg, iv and 2 mg/kg, po. Type of data set: ADME, organism-based. The following applies: in vivo. A digest of the protocol:
(§2)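 Male Sprague-Dawley rats received 1 mpk intravenously or 2 mpk orally. Blood was drawn at various time points into lithium heparin and centrifuged, and plasma was stored at -70 °C. Plasma was extracted by protein precipitation and analysed by LC-MS/MS.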

In data set [3] the test system is Rattus norvegicus. The data set can be described thus: Reduction of overnight food intake in diet induced obese Sprague-Dawley rat at 3 mg/kg, po. Type of data set: functional. Also on record: scale not given: the % may be the effect or the level left. A digest of the protocol: (§3)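 Male DIO rats were acclimated at least 3 days in an automated food-intake system, where computer-linked balances logged grams of food eaten every 5 min. They were fed milled MHF diet throughout. Compound or vehicle (10% Tween-80 in water) was given by oral gavage 1 h before dark-cycle onset. Overnight food intake and body-weight change were measured against vehicle, with significance set at P < 0.05.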

Data set [4] concerns Rattus norvegicus. The data set can be described thus: Reduction of body weight in diet induced obese Sprague-Dawley rat at 3 mg/kg, po. Format: functional. An outline of the steps: as §3
Data set [5] can be described thus: Half life in Sprague-Dawley rat at 1 mg/kg, iv and 2 mg/kg, po. The following applies: in vivo. Type of data set: ADME, organism-based. A digest of the protocol:
as §2

Data set [6] concerns the target T2, Cannabinoid receptor 1 (Homo sapiens, UniProt P21554). Put plainly: Inverse agonist activity at human recombinant CB1R expressed in CHO cells assessed as increase in forskolin-stimulated cAMP level. Type of data set: functional, cell-based. A digest of the protocol:
(§4)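 Recombinant CB1R-CHO cells were incubated with test compound across a range of concentrations, plus forskolin and the phosphodiesterase inhibitor IBMX. Buffer was Earle's balanced salt solution with 5 mM MgCl₂, 10 mM HEPES pH 7.3 and 1 mg/mL BSA, for 30 min at room temperature, with cAMP read out.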

Data set [7] can be described thus: Plasma clearance in Sprague-Dawley rat at 1 mg/kg, iv and 2 mg/kg, po. Type of data set: ADME, organism-based. A digest of the protocol:
as §2

In data set [8] the target is T1, Cannabinoid receptor 1. The data set can be described thus: Agonist activity at rat recombinant CB1R expressed in CHO cells assessed as inhibition of forskolin-stimulated cAMP level. Format: functional, cell-based. An outline of the steps:
as §4

The nature of data set [9]: Ratio of drug level in brain to plasma in Sprague-Dawley rat at 1 mg/kg, iv and 2 mg/kg, po after 4 hrs. Type of data set: ADME, organism-based.
In data set [10] the target is T1, Cannabinoid receptor 1. The data set can be described thus: Displacement of [3H] SR-141716 from rat recombinant CB1R expressed in CHO cells. Type of data set: cell-based.
Data set [11] is described as follows: Ratio of drug level in brain to plasma in Sprague-Dawley rat at 1 mg/kg, iv and 2 mg/kg, po over 0.25 to 4 hrs. Format: ADME, organism-based. An outline of the steps: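 Male Sprague-Dawley rats got 1 mpk iv for brain penetration and were euthanised by CO₂ 1 h later. Whole brain was frozen on dry ice, and blood was taken by cardiac puncture into lithium heparin. PK arms were dosed 1 mpk iv and 2 mpk po, with blood sampled at several time points. Plasma and brain homogenate were extracted by protein precipitation and analysed by LCMS².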

For data set [12], the target named is T2, Cannabinoid receptor 1. The data set can be described thus: Displacement of [3H]SR141716 from human recombinant CB1R expressed in CHO cells. Format: cell-based.
The target in data set [13] is T2, Cannabinoid receptor 1. The data set can be described thus: Displacement of [3H]CP-55940 from human recombinant CB1R expressed in CHO cells. Format: cell-based. A digest of the protocol:
as §1

In data set [14] the target is T2, Cannabinoid receptor 1. The data set can be described thus: Agonist activity at human recombinant CB1R expressed in CHO cells assessed as inhibition of forskolin-stimulated cAMP level. Type of data set: functional, cell-based. A digest of the protocol:
as §4

The target of data set [15] is T1, Cannabinoid receptor 1. Put plainly: Antagonist activity at rat recombinant CB1R expressed in CHO cells assessed as inhibition of methanandamide-stimulated cAMP level. Format: functional, cell-based. A digest of the protocol: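 Antagonist mode of the forskolin-stimulated cAMP assay in CB1R-CHO cells. Methanandamide at 300 nM was the agonist challenge, and IC₅₀ was determined across test-compound concentrations. Percent inhibition was also recorded at a single 2 µM test concentration.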
A general note: Cyclic AMP is a second messenger, typically raised through Gs and lowered through Gi signalling.

Data set [16] can be described thus: Volume of distribution at steady state in Sprague-Dawley rat at 1 mg/kg, iv and 2 mg/kg, po. The following applies: in vivo, read-out: Vdss. Type of data set: ADME, organism-based. A digest of the protocol:
as §2

Data set [17] deals with Voltage-gated inwardly rectifying potassium channel KCNH2 (Homo sapiens, UniProt Q12809). The data set can be described thus: Inhibition of human ERG by MK-0499 binding assay.
Sequence of Voltage-gated inwardly rectifying potassium channel KCNH2 (Q12809 whole entry): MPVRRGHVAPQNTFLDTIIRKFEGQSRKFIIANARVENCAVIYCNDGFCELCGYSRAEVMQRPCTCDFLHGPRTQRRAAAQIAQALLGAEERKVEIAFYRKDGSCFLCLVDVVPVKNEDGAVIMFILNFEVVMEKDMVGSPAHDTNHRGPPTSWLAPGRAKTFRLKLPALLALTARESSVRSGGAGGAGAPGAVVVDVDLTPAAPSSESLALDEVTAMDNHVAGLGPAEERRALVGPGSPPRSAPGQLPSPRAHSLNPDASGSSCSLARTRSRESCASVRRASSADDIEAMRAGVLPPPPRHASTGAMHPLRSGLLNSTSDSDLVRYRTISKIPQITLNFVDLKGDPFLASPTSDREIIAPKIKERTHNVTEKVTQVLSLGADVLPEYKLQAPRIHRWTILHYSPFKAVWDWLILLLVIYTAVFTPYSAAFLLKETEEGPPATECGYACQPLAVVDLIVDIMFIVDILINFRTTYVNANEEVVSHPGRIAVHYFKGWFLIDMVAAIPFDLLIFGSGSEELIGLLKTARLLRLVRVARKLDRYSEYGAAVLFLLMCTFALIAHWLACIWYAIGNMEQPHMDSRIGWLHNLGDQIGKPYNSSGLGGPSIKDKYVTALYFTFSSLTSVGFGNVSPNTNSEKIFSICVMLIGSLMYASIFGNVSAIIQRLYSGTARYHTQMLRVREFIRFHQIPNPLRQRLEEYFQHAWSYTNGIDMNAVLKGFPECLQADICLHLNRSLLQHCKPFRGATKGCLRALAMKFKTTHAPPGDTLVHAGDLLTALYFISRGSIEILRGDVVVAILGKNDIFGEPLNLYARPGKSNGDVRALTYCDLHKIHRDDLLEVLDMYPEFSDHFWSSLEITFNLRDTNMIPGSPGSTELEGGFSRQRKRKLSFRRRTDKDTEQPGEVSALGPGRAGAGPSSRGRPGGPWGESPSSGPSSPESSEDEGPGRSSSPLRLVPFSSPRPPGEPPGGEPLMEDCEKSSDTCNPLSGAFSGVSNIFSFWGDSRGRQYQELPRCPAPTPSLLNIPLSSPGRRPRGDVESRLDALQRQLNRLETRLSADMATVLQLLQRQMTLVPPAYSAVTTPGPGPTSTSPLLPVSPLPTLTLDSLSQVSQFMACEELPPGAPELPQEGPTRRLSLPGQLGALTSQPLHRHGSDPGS

The results in this text go back to ChEMBL document CHEMBL1153427, “1-Sulfonyl-4-acylpiperazines as selective cannabinoid-1 receptor (CB1R) inverse agonists for the treatment of obesity” (J Med Chem, 2009).

As a reminder, the IC50 is the concentration that inhibits the measured activity by half. The term bioavailability denotes dose-corrected exposure relative to a reference, in per cent. By half-life is commonly meant the time in which the quantity being followed falls by half. A word on the EC50: it is the concentration at which the effect is half-maximal. In general, Kp refers to tissue or fluid exposure divided by exposure in the circulation.

Sequence of Cannabinoid receptor 2 (P34972 whole entry): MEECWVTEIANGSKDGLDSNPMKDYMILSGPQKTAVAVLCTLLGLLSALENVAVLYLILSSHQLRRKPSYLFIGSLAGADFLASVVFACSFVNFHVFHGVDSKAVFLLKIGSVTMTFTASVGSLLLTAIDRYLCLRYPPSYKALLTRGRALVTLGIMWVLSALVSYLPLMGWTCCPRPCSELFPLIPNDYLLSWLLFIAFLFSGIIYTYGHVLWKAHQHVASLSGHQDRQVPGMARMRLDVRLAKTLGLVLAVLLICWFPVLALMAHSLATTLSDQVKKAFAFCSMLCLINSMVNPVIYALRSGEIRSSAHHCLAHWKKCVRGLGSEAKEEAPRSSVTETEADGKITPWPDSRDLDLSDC
T2 sequence (P21554 whole entry): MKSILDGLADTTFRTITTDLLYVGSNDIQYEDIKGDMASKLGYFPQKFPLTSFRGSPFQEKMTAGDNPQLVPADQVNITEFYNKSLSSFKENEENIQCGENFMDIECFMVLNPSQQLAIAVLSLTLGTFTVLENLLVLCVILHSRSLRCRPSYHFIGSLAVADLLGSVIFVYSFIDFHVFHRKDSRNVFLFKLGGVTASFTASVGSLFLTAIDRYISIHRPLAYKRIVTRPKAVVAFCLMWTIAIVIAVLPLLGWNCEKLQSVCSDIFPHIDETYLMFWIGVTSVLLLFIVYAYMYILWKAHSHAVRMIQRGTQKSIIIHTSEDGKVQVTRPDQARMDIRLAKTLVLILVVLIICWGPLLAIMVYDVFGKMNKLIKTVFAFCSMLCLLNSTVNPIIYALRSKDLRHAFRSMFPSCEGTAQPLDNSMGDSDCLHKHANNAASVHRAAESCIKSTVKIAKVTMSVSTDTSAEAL

With `O=C([C@@H]1C[C@H]1c1ccc(C(F)(F)F)cc1)N1CCN(S(=O)(=O)c2cc(C3CC3)cc(C(F)(F)F)c2)CC1`, the IC50 at Cannabinoid receptor 2 was > 10000 nM; on Cannabinoid receptor 1 [1], 2.2 nM; on Cannabinoid receptor 1 [10] it was 0.2 nM; at Cannabinoid receptor 1 [12], 0.1 nM; on Cannabinoid receptor 1 [13] it was 0.3 nM; at Cannabinoid receptor 1 [15], 9.2 nM. For the same molecule, the bioavailability in data set [2] was 74%. Also, the Activity in the data set with Rattus norvegicus [3] is -59%; in the data set with Rattus norvegicus [4] it was -14 g. In addition, the half-life in [5] was 22 h. The EC50 was determined as 5.8 nM at Cannabinoid receptor 1 [6], 3.4 nM at Cannabinoid receptor 1 [8] and 5.8 nM on Cannabinoid receptor 1 [14]. Moreover, the clearance in [7] was found to be 3.7 mL/min/kg. Besides, the concentration ratio (Kp) at 4 h in data set [9] worked out at 0.3. The Kp in data set [11] is 0.8. For the same molecule, in data set [16], the Vd turned out to be 5.4 L/kg.
As to `O=C([C@@H]1C[C@H]1c1ccc(C(F)(F)F)cc1)N1CCN(S(=O)(=O)c2cc(-c3ccn[nH]3)cc(C(F)(F)F)c2)CC1`, the IC50 on Cannabinoid receptor 2 was > 10000 nM; in data set [17], 500 nM; on Cannabinoid receptor 1 [13], 0.3 nM. In the data set on Rattus norvegicus [4], the Activity is on record as -10 g.
Regarding `O=C([C@@H]1C[C@H]1c1ccc(C(F)(F)F)cc1)N1CCN(S(=O)(=O)c2cc(CCO)cc(C(F)(F)F)c2)CC1`, the values for the IC50 (at Cannabinoid receptor 2; in data set [17]; on Cannabinoid receptor 1 [13]) were > 10000 nM, 900 nM and 4 nM, respectively.
Regarding `O=C(Cc1ccc(C(F)(F)F)cc1)N1CCN(S(=O)(=O)c2cc(C(F)(F)F)cc(C(F)(F)F)c2)CC1`, the IC50 at Cannabinoid receptor 2 is > 10000 nM; at Cannabinoid receptor 1 [13] it was 5 nM. For the same molecule, the 50% effective concentration (EC50) on Cannabinoid receptor 1 [6] is 1 nM.
The corresponding values for `O=C(Cc1ccc(C(F)(F)F)cc1)N1CCN(S(=O)(=O)c2cc(Br)cc(C(F)(F)F)c2)CC1` are > 10000 nM, 6 nM and 1 nM.
For `O=C(Cc1ccc(C(F)(F)F)cc1)N1CCN(S(=O)(=O)c2cc(C3CC3)cc(C(F)(F)F)c2)CC1`, the IC50 on Cannabinoid receptor 2 is > 10000 nM; at Cannabinoid receptor 1 [1], 27 nM; on Cannabinoid receptor 1 [10], 11 nM; at Cannabinoid receptor 1 [12], 0.5 nM; on Cannabinoid receptor 1 [13] it was 1.2 nM; at Cannabinoid receptor 1 [15] it was 1.9 nM. The Activity is given as -40% in the data set on Rattus norvegicus [3] and -2 g in the data set with Rattus norvegicus [4]. The EC50 at Cannabinoid receptor 1 [6] is 1 nM; at Cannabinoid receptor 1 [8], 0.6 nM. Moreover, in data set [11], the Kp is 1.1.
Consider `O=C(C1CCCCC1)N1CCN(S(=O)(=O)c2cc(Cl)cc(Cl)c2)CC1`, for which the concentration for half-maximal inhibition (IC50) on Cannabinoid receptor 2 is > 10000 nM. At Cannabinoid receptor 1 [6], the EC50 was 0.5 nM.
For the molecule `O=C(c1ccc(C(F)(F)F)cc1)N1CCN(S(=O)(=O)c2cc(C3CC3)cc(C(F)(F)F)c2)CC1`, the IC50 amounted to 175 nM on Cannabinoid receptor 1 [1]; 227 nM at Cannabinoid receptor 1 [10]; 47 nM at Cannabinoid receptor 1 [12]; 58 nM on Cannabinoid receptor 1 [13]; 77 nM at Cannabinoid receptor 1 [15]. In [2], this molecule showed a bioavailability of 47%. Besides, the Activity with Rattus norvegicus [3] is reported as -14%; in the data set on Rattus norvegicus [4], 8 g. This molecule also gave a half-life in data set [5] of 19 h. The molecule also had a clearance in data set [7] of 1.9 mL/min/kg. Besides, the concentration giving a half-maximal response (EC50) at Cannabinoid receptor 1 [8] was found to be 4.4 nM; on Cannabinoid receptor 1 [14], 1.3 nM. Also, in data set [11], the Kp was found to be 0.8. Also, in [16], the Vd was 2.7 L/kg.
Take `O=C(C1CCCCC1)N1CCN(S(=O)(=O)c2cccc3ccccc23)CC1`: the IC50 on Cannabinoid receptor 2 was > 10000 nM; at Cannabinoid receptor 1 [13], 95 nM. The EC50 at Cannabinoid receptor 1 [6] was 0.6 nM.
The corresponding values for `Cc1cc(C)cc(S(=O)(=O)N2CCN(C(=O)C3CCCCC3)CC2)c1` are > 10000 nM, 400 nM and 1.1 nM.
Consider `O=C([C@@H]1C[C@H]1c1ccc(C(F)(F)F)cc1)N1CCN(S(=O)(=O)c2cc(C(F)(F)F)cc(C(F)(F)CO)c2)CC1`, for which the IC50 on Cannabinoid receptor 2 is > 10000 nM; on Cannabinoid receptor 1 [13], 5 nM.
For the molecule `O=C([C@@H]1C[C@H]1c1ccc(C(F)(F)F)cc1)N1CCN(S(=O)(=O)c2cc(C(O)C(F)(F)F)cc(C(F)(F)F)c2)CC1` (mixture of isomers), the IC50 on Cannabinoid receptor 2 is > 10000 nM; in data set [17], 60 nM; on Cannabinoid receptor 1 [13], 1.5 nM. In addition, the Activity with Rattus norvegicus [4] was -8 g.
Regarding `O=C1CSC(c2cc(C(F)(F)F)cc(S(=O)(=O)N3CCN(C(=O)[C@@H]4C[C@H]4c4ccc(C(F)(F)F)cc4)CC3)c2)=N1`, the results for the IC50 at Cannabinoid receptor 2 and at Cannabinoid receptor 1 [13] were > 10000 nM and 10 nM, respectively.
Taken in the same sequence, the figures for `O=C([C@@H]1C[C@H]1c1ccc(C(F)(F)F)cc1)N1CCN(S(=O)(=O)c2cc(-c3noc(=O)[nH]3)cc(C(F)(F)F)c2)CC1` were > 10000 nM and 200 nM.
On to `O=C(C1CCCCC1)N1CCN(S(=O)(=O)c2cc(C(F)(F)F)cc(C(F)(F)F)c2)CC1`, for which the IC50 at Cannabinoid receptor 2 is > 10000 nM. For the same molecule, the EC50 at Cannabinoid receptor 1 [6] was determined as 1 nM.
Turning to `Cc1[nH]ncc1-c1cc(C(F)(F)F)cc(S(=O)(=O)N2CCN(C(=O)[C@@H]3C[C@H]3c3ccc(C(F)(F)F)cc3)CC2)c1`, the IC50 on Cannabinoid receptor 2 is > 10000 nM; at Cannabinoid receptor 1 [13], 20 nM.
The corresponding values for `O=C([C@@H]1C[C@H]1c1ccc(C(F)(F)F)cc1)N1CCN(S(=O)(=O)c2cc(-c3cn[nH]c3)cc(C(F)(F)F)c2)CC1` are > 10000 nM and 9 nM.
The corresponding values for `CC(C)(O)c1cc(C(F)(F)F)cc(S(=O)(=O)N2CCN(C(=O)[C@@H]3C[C@H]3c3ccc(C(F)(F)F)cc3)CC2)c1` are > 10000 nM and 8 nM.
With `Cc1nnc(-c2cc(C(F)(F)F)cc(S(=O)(=O)N3CCN(C(=O)[C@@H]4C[C@H]4c4ccc(C(F)(F)F)cc4)CC3)c2)[nH]1`, the figures for the IC50 on Cannabinoid receptor 2 and at Cannabinoid receptor 1 [13] were > 10000 nM and 10 nM, respectively.
With `COC(=O)c1cc(C(F)(F)F)cc(S(=O)(=O)N2CCN(C(=O)Cc3ccc(C(F)(F)F)cc3)CC2)c1`, the IC50 on Cannabinoid receptor 2 was > 10000 nM; on Cannabinoid receptor 1 [13], 5 nM. Moreover, at Cannabinoid receptor 1 [6], the EC50 was 1 nM.
The corresponding values for `O=C(C1CCCCC1)N1CCN(S(=O)(=O)c2cccc(-c3ccccc3)c2)CC1` are > 10000 nM, 200 nM and 6 nM.
As to `Nc1nnc(-c2cc(C(F)(F)F)cc(S(=O)(=O)N3CCN(C(=O)[C@@H]4C[C@H]4c4ccc(C(F)(F)F)cc4)CC3)c2)o1`, the IC50 is > 10000 nM on Cannabinoid receptor 2 and 400 nM at Cannabinoid receptor 1 [13].
